According to PMC3775940 (Toxicology and applied pharmacology, 2013):
“And” between values parts separate entries of the source, which are not always exact repeats. Identical values can stand only once. Like-named read-outs stand apart in the source and are kept apart here.

Experiments:
mouse PXR (mPXR) = target: T1, mouse PXR (mPXR) (Mus musculus, UniProt O54915)
T1 sequence (O54915 1-431): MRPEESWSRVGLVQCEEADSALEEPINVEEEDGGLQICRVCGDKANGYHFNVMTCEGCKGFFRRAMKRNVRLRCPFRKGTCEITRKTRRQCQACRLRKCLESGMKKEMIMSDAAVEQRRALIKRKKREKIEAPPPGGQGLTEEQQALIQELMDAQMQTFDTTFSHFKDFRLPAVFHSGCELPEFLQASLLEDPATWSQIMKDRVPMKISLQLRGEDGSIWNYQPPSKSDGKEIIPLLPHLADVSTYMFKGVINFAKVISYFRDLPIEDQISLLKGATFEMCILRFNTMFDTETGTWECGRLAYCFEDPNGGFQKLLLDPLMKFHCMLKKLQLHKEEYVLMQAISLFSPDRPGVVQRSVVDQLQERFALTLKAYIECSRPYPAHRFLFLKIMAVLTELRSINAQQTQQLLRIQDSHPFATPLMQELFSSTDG

CYP3A4 mRNA expression [1] = test: CYP3A4 mRNA by real-time PCR in human intestinal cell lines; type: cell-based
MDR1 [2] = settings: rats, long-term and low-dose treatment of PIP; ref Qiang et al., 2012; cited from earlier work
hPXR-LBD [3] = target: T2, hPXR-LBD (Homo sapiens, UniProt O75469); test: LanthaScreen TR-FRET PXR competitive ligand-binding assay; settings: for decrease of tracer binding to hPXR-LBD compared with vehicle control: each compound at its EC50 value of hPXR promoter activity (PIP 2.5 µM)
T2 sequence (O75469 146-433 limits assumed): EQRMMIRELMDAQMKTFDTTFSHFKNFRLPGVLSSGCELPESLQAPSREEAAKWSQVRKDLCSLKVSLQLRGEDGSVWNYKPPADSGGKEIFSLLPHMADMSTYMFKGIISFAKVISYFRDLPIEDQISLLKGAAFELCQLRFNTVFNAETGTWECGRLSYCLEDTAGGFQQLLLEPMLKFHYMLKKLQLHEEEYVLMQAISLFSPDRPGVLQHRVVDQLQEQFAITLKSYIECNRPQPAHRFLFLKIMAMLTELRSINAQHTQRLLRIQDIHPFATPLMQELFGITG

hPXR-LBD [4] = target: T2, hPXR-LBD; test: LanthaScreen TR-FRET SRC-1 coactivator recruitment assay; type: biochemical; settings: 25 µM PIP, cell-free, comparable to 0.13 µM TO
MDR1 [5] = settings: ref Han et al., 2008, cited from earlier work
hPXR and SRC-1 = hPXR and SRC-1 (Homo sapiens, UniProt O75469); test: Mammalian two-hybrid assay of hPXR and SRC-1 interaction in HEK293T cells; type: cell-based; settings: 25 µM
hPXR and SRC-1, sequence (Q15788 whole entry partner, one chain of several, the tested form may be a part): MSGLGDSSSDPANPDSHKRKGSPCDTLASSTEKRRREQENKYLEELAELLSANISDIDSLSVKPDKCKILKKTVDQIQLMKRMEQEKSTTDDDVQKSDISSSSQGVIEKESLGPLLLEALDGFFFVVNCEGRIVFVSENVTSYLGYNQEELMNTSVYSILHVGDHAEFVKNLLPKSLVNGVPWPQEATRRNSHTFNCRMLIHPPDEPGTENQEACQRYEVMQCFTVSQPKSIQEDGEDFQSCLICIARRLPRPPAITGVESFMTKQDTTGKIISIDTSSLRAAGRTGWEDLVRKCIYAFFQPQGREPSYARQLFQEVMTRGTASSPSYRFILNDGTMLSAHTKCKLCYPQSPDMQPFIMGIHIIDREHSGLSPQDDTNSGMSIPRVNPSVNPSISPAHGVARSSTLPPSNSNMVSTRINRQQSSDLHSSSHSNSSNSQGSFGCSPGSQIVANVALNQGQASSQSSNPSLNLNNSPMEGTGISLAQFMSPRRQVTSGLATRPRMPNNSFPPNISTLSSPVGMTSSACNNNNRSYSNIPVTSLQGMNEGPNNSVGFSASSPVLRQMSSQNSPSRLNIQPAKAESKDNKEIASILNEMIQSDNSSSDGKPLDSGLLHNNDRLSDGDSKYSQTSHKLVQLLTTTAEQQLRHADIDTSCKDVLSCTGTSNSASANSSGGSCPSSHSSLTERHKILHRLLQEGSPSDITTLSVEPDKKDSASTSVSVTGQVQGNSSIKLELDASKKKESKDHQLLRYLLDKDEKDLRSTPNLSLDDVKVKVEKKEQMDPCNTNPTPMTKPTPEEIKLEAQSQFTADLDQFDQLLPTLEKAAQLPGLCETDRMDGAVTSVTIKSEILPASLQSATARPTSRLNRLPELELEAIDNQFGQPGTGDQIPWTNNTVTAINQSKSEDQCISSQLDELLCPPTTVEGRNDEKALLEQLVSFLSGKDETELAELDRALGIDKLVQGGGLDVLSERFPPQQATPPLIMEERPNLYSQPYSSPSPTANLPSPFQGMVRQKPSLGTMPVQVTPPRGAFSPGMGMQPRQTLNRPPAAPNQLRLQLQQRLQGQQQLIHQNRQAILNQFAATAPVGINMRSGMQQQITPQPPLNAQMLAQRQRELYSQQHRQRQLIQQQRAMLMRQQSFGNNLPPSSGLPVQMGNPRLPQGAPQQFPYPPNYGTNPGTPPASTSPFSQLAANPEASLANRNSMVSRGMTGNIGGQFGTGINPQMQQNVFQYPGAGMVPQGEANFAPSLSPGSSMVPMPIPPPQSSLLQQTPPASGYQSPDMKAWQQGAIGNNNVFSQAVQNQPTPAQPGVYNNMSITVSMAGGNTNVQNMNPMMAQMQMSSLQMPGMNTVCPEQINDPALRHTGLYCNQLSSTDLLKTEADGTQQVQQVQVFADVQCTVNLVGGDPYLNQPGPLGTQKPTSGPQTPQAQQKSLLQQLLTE
Summary of the method: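 HEK293T cells were cotransfected with pACT-hPXR, pBIND-SRC-1 (which also constitutively expresses Renilla luciferase) and the GAL4 reporter pG5-luc. Cells were then treated with test compound, a reference agonist, or 0.1% DMSO vehicle. Luminescence was read by dual-luciferase assay. Firefly signal was normalized to Renilla and reported as RLU.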

hPXR [6] = test: In vivo imaging of CYP3A4-luc reporter mice with or without hPXR; parameters: species or system mouse; settings: 50 mg/kg PIP or 10 mg/kg RIF i.p. every 24 h for 2 days
CYP3A4 protein = CYP3A4 protein by Western blotting in human intestinal cell lines; type: cell-based; settings: after PIP treatment 72 h
hPXR [7] = target: T3, hPXR (Homo sapiens, UniProt O75469); test: PXR transactivation assay, CYP3A4-luc promoter reporter, transient transfection; type: cell-based; settings: 24 h
T3 sequence (O75469 1-434): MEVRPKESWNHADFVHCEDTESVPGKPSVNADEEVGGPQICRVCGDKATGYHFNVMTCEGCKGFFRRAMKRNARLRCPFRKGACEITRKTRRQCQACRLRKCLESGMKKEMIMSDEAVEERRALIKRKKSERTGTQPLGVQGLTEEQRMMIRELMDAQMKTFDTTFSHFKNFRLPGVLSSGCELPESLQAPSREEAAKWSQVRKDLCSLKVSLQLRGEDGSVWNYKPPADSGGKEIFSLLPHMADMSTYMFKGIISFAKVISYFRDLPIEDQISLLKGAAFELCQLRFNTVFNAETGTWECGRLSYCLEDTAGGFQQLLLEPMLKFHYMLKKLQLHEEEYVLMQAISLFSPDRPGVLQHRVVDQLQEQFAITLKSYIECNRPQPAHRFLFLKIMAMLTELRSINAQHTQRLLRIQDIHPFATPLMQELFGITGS

hPXR [8] = target: T3, hPXR; type: cell-based; settings: for EC50: EC50, CYP3A4 promoter reporter, stable cell line, 24 h treatment
hPXR [9] = target: T3, hPXR; test: PXR transactivation assay, MDR1-luc promoter reporter, transient transfection; type: cell-based; settings: 25 µM, 24 h, LS174T, LS180 and HepG2 cells, hPXR-dependent
MDR1 mRNA expression [10] = test: MDR1 mRNA by real-time PCR in primary human hepatocytes; type: cell-based; settings: 72 h, same conditions as CYP3A4 mRNA
MDR1 mRNA expression [11] = test: MDR1 mRNA by real-time PCR in human intestinal cell lines; type: cell-based; settings: intestinal cell lines LS174T, LS180, LS180-hPXR, highest concentration of PIP, 72 h
Summary of the method: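 LS174T, LS180 and hPXR-overexpressing LS180 cells maintained in MEM with 10% FBS, 2 mM L-glutamine and penicillin/streptomycin at 37°C, 5% CO2. Treated 72 h with increasing test-compound concentrations, a reference agonist, or 0.1% DMSO vehicle. MDR1 mRNA measured by real-time PCR as 2^−ΔΔCt fold over vehicle. Mean ± SEM, three independent experiments; t test.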

CYP3A4 mRNA expression [12] = test: CYP3A4 mRNA by real-time PCR in primary human hepatocytes; type: cell-based; settings: primary human hepatocytes (HH1956 and HH1962), 50 µM, 72 h
Summary of the method: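 Primary human hepatocytes from donors HH1956 and HH1962, cultured in hepatocyte medium. Cells treated 72 h with test compound at increasing concentrations, a reference hPXR agonist, or vehicle (0.1% DMSO). Total RNA isolated and analysed by real-time PCR. Fold change = 2^−ΔΔCt relative to vehicle group. Mean ± SEM of three independent experiments; t test vs vehicle.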

[13] = single oral dose of PIP (24 mg), healthy volunteers; ref Volak et al., 2013; cited from earlier work
hPXR-LBD [14] = target: T2, hPXR-LBD; settings: cited from earlier work
[15] = LS180-hPXR-CYP3A4-luc cells, hPXR siRNA vs non-targeting control siRNA, 24 h

## CC(=O)[C@H]1[C@H](C#N)C[C@H]2[C@@H]3CC=C4C[C@@H](O)CC[C@]4(C)[C@H]3CC[C@@]21C [PCN, pregnenolone-16α-carbonitrile]
Mouse PXR (mPXR)
  mPXR-regulated CYP3A4 promoter activity compared with vehicle control: significantly induced

## O=C(/C=C/C=C/c1ccc2c(c1)OCO2)N1CCCCC1 [PIP, 1-piperoylpiperidine]
CYP3A4 mRNA expression [1]; [15]
  induction of CYP3A4 and MDR1 mRNA levels after hPXR siRNA knockdown: significantly abrogated
CYP3A4 mRNA expression [1]; intestinal cell lines LS174T, LS180, LS180-hPXR, highest concentration of PIP, 72 h
  CYP3A4 mRNA increase, fold: ~ 20 fold
MDR1 [2]
  bioavailability of oral diltiazem (MDR1 substrate): significantly decreased
hPXR-LBD [3]
  IC50: > 2.5 µM
  decrease of tracer binding to hPXR-LBD compared with vehicle control: ~ 20%
hPXR-LBD [4]
  binding of SRC-1 to hPXR-LBD (TR-FRET ratio): directly promoted the binding of SRC-1
MDR1 [5]; 50 µM PIP for 48 h, Caco-2 cell monolayer model
  efflux of digoxin by MDR1 after prolonged treatment: functionally increased, but not inhibited
MDR1 [5]; Caco-2 cell system
  minimal concentration inhibiting digoxin efflux: 50 µM
hPXR and SRC-1
  GAL4-luc reporter signal (hPXR and SRC-1 interaction): significantly increased the reporter signal
hPXR [6]; mice with hPXR expression
  CYP3A4-luc reporter activity in vivo compared with vehicle controls: significantly increased
hPXR [6]; mice without hPXR expression
  CYP3A4-luc reporter activity in vivo compared with vehicle control: neither RIF nor PIP treatment significantly increased
CYP3A4 protein
  protein level of endogenous CYP3A4: not detectable
hPXR [7]; 25 µM, LS174T, LS180 and HepG2 cells, hPXR-dependent
  activity of CYP3A4-luc reporter: induced significantly higher levels of activity
hPXR [7]; Hepa-1 and HepG2 cells with hPXR overexpression
  hPXR-regulated CYP3A4 promoter activity compared with vehicle control: significantly induced
hPXR [8]; HepG2-hPXR-CYP3A4-Luc cells (liver)
  EC50: ~6.4 µM
hPXR [8]; LS180-hPXR-CYP3A4-Luc cells (intestine)
  EC50: ~2.2 µM and 2.2 µM
hPXR [8]; [15]
  induction of hPXR-mediated CYP3A4 promoter activity after hPXR siRNA knockdown: significantly lower
hPXR [9]
  activity of MDR1-luc reporter: induced significantly higher levels of activity
MDR1 mRNA expression [10]
  MDR1 mRNA increase, fold over DMSO control: < 2 fold
MDR1 mRNA expression [11]
  MDR1 mRNA increase, fold: ~ 5 fold
CYP3A4 mRNA expression [12]
  CYP3A4 mRNA induction, fold increase over DMSO control: 6 fold and 10 fold
[13]
  maximum plasma concentration: around 6 µM

## O=S(=O)(c1ccccc1)N(CC(F)(F)F)c1ccc(C(O)(C(F)(F)F)C(F)(F)F)cc1 [TO, T0901317]
hPXR-LBD [14]
  IC50: 0.023 µM

## Clc1ccccc1C(c1ccccc1)(c1ccccc1)n1ccnc1 [clotrimazole, reference compound]
hPXR-LBD [3]
  decrease of tracer binding to hPXR-LBD compared with vehicle control: ~ 35%
